Laboratory results taken from ChEMBL document CHEMBL1136228 (Bioorg Med Chem Lett, 2003).
Values belong to the compound of their own block, whether it stands above or below them.

What was measured:
[1] = target: T1, Peroxisome proliferator-activated receptor gamma (Homo sapiens, UniProt P37231); experiment: Binding affinity towards peroxisome proliferator activated receptor gamma (PPAR gamma); weakly active
T1 sequence (P37231 whole entry): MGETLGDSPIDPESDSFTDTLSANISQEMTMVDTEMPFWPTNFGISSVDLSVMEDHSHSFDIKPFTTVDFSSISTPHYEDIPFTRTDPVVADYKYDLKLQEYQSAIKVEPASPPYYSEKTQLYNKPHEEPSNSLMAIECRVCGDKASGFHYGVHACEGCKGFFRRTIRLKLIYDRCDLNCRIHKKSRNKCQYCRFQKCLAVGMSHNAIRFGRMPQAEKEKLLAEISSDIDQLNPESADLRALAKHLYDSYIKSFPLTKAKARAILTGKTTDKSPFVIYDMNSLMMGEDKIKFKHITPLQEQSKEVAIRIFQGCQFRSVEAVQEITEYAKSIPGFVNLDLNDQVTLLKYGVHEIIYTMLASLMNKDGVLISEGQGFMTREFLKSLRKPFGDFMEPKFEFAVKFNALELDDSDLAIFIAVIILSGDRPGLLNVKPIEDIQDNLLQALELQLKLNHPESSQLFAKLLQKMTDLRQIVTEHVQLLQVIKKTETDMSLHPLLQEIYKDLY

[2] = target: T1, Peroxisome proliferator-activated receptor gamma; experiment: Binding affinity towards human peroxisome proliferator activated receptor gamma (PPAR gamma) was determined by HTRF assay; weakly active
[3] = target: T2, Peroxisome proliferator-activated receptor alpha (Homo sapiens, UniProt Q07869); experiment: Binding affinity towards peroxisome proliferator activated receptor alpha (PPAR alpha); weakly active
T2 sequence (Q07869 whole entry): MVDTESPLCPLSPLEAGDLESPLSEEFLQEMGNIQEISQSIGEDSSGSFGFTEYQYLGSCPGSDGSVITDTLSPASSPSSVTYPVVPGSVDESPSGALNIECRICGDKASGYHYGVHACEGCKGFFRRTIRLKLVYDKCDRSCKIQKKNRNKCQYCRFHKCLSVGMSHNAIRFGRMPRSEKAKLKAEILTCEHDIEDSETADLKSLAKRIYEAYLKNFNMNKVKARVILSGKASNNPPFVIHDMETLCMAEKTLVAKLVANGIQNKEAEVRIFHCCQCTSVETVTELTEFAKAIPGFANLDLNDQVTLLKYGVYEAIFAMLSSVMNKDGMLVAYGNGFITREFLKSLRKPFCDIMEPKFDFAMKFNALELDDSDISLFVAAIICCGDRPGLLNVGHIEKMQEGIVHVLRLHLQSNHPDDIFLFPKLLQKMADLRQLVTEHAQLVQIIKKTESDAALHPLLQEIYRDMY

[4] = target: T1, Peroxisome proliferator-activated receptor gamma
[5] = target: T2, Peroxisome proliferator-activated receptor alpha
[6] = system: Mus musculus; experiment: Fasting plasma glucose levels after 15 mg/kg peroral administration in db/db Mouse; format: functional; details: route oral
How it was run: (§1)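 db/db (lepr db-3J/lepr db-3J) mice dosed orally once daily for 11 days; fasting plasma glucose measured at day 11. Correction is expressed as mean glucose lowering, as a percentage of the difference between vehicle-treated db/db and lean control mice.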

[7] = system: Mus musculus; experiment: Fasting plasma glucose levels after 5 mg/kg peroral administration in db/db Mouse; format: functional; details: route oral; how it was run: as §1
[8] = target: T2, Peroxisome proliferator-activated receptor alpha; remark: listed apart in the source
[9] = target: T1, Peroxisome proliferator-activated receptor gamma; remark: listed apart in the source
[10] = system: Rattus norvegicus; experiment: Body weight of Sprague-Dawley rat after 30 mg/kg peroral administration; details: route oral
[11] = system: Rattus norvegicus; experiment: Heart weight of Sprague-Dawley rat after 30 mg/kg peroral administration; details: route oral
[12] = system: Rattus norvegicus; experiment: Triglyceride change in Sprague-Dawley rat after 30 mg/kg peroral administration; details: route oral
[13] = system: Rattus norvegicus; experiment: Total Cholesterol change in Sprague-Dawley rat after 30 mg/kg peroral administration; details: route oral
[14] = system: Rattus norvegicus; experiment: Brown adipose tissue weight in Sprague-Dawley rat after 30 mg/kg peroral administration; details: route oral
[15] = system: Mus musculus; experiment: Fasting plasma glucose level after 10 mg/kg peroral administration in db/db Mouse; format: functional; details: route oral; how it was run: as §1
[16] = system: Mus musculus; experiment: Fasting plasma glucose levels after 30 mg/kg peroral administration in db/db Mouse; format: functional; details: route oral; how it was run: as §1
[17] = target: T1, Peroxisome proliferator-activated receptor gamma; experiment: Binding affinity towards peroxisome proliferator activated receptor gamma (PPAR gamma): Weakly active
[18] = system: Rattus norvegicus; experiment: Body weight of Sprague-Dawley rat after 10 mg/kg peroral administration; details: route oral
[19] = system: Rattus norvegicus; experiment: Heart weight of Sprague-Dawley rat after 10 mg/kg peroral administration; details: route oral
[20] = system: Rattus norvegicus; experiment: Triglyceride change in Sprague-Dawley rat after 10 mg/kg peroral administration; details: route oral
[21] = system: Rattus norvegicus; experiment: Total Cholesterol change in Sprague-Dawley rat after 10 mg/kg peroral administration; details: route oral
[22] = system: Rattus norvegicus; experiment: Brown adipose tissue weight in Sprague-Dawley rat after 10 mg/kg peroral administration; details: route oral

Ki [4]: 1100 nM | Ki [5]: 63 nM
SMILES: CCCc1cc(C(=O)OC)cc(CCC)c1OC(C(=O)O)c1ccccc1 (centres undefined)

Ki [4]: 5940 nM | Ki [5]: 28 nM
SMILES: CCCc1cc(C(=O)OC)cc(C)c1OC(C(=O)O)c1ccccc1 (centres undefined)

Ki [1]: Partially active | Ki [3]: Partially active | EC50 [9]: 3150 nM
SMILES: CCCc1cc2c(C(F)(F)F)noc2c(CCC)c1O[C@@H](C(=O)O)c1ccccc1

Ki [4]: 985 nM | EC50 [8]: 804 nM | Ki [5]: 293 nM | EC50 [9]: 3760 nM
SMILES: CCCc1c(O)c(C(=O)CC)cc(Cl)c1OC(C(=O)O)c1ccccc1 (centres undefined)

Continued, compound first:

SMILES: CCCc1c(OC(C(=O)O)c2ccccc2)ccc(C(=O)CC)c1O (centres undefined)
Ki [1]: Partially active | Ki [2]: Partially active | Ki [3]: Partially active

SMILES: CCCc1c(OC(C(=O)O)c2ccccc2)c(Cl)cc2c(CC)noc12 (centres undefined)
FPG correction [6]: 47% | FPG correction [7]: 10% | Ki [1]: Partially active | EC50 [8]: 162 nM | Ki [5]: 38 nM | EC50 [9]: 1120 nM | Body weight [10]: 312 g | Heart weight [11]: 1.22 g | Change [12]: -11% | Change [13]: -9% | BAT weight [14]: 0.34 g

SMILES: CCCc1cc2c(C(F)(F)F)noc2c(CCC)c1O[C@H](C(=O)O)c1ccccc1
FPG correction [15]: 50% | Ki [4]: 618 nM | Ki [5]: 12 nM | EC50 [9]: 194 nM

SMILES: CCCc1cc(C(=O)OC)cc(Cl)c1OC(C(=O)O)c1ccccc1 (centres undefined)
Ki [4]: 8530 nM | Ki [5]: 57 nM

SMILES: COC(=O)c1cc(C)c(OC(C(=O)O)c2ccccc2)c(C)c1 (centres undefined)
Ki [4]: > 10000 nM | Ki [5]: 225 nM

SMILES: CCCc1cc(C(=O)CC)c(O)c(CCC)c1OC(C(=O)O)c1ccccc1 (centres undefined)
FPG correction [16]: 55% | FPG correction [15]: 42% | Ki [17]: Partially active | EC50 [8]: 37 nM | Ki [5]: 81 nM | EC50 [9]: 1090 nM | Body weight [18]: 290 g | Body weight [10]: 294 g | Heart weight [19]: 1.11 g | Heart weight [11]: 1.06 g | Change [20]: -64% | Change [12]: -8% | Change [21]: -36% | Change [13]: -7% | BAT weight [22]: 0.29 g | BAT weight [14]: 0.34 g

SMILES: CCCc1cc2c(C(F)(F)F)noc2c(CCC)c1OC(C(=O)O)c1ccc(CCc2ccccn2)cc1 (centres undefined)
FPG correction [15]: 75% | Ki [4]: 197 nM | EC50 [8]: 28 nM | Ki [5]: 65 nM | EC50 [9]: 110 nM
